Test results taken from ChEMBL document CHEMBL1157306, “Capisterones A and B, which enhance fluconazole activity in Saccharomyces cerevisiae, from the marine green alga Penicillus capitatus” (J Nat Prod, 2006).
The source made the active and inactive calls. No cut-off for these calls is given here.

How the values were obtained:
Saccharomyces cerevisiae [1] = experiment: Potentiation of fluconazole-induced antifungal activity against Saccharomyces cerevisiae DSY 415 overexpressing Candida albicans CDR1 assessed as fractional inhibitory concentration at 12.8 uM; format: functional
How it was run: (§1)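 Fluconazole dose-response curves were run alone and with a fixed concentration of second agent (22.5, 6.0 or 12.8 μM). Strains were S. cerevisiae null pump DSY 390 and DSY 415 overexpressing C. albicans CDR1 or MDR1. Growth inhibition was the read-out, and the fractional inhibitory concentration was derived from it.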

Saccharomyces cerevisiae [2] = experiment: Potentiation of fluconazole-induced antifungal activity against Saccharomyces cerevisiae DSY 415 overexpressing Candida albicans MDR1 assessed as fractional inhibitory concentration at 12.8 uM; format: functional; how it was run: as §1
Saccharomyces cerevisiae [3] = experiment: Potentiation of fluconazole-induced antifungal activity against null pump Saccharomyces cerevisiae DSY 390 assessed as fractional inhibitory concentration at 12.8 uM; format: functional; how it was run: as §1
SK-MEL = experiment: Cytotoxicity against human SK-MEL cells; format: functional, cell-based
How it was run: (§2)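 Human cancer cell lines (KB, SK-MEL, BT-549, SK-OV-3) tested alongside non-cancerous Vero cells, with test agent concentrations up to 35 μM.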

Saccharomyces cerevisiae [4] = experiment: Antifungal activity against Saccharomyces cerevisiae DSY 415 overexpressing Candida albicans MDR1; format: functional, organism-based
How it was run: (§3)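 Growth inhibition of S. cerevisiae strains with efflux pumps overexpressed (CDR1 or MDR1, DSY 415) or no pump (DSY 390) was measured across a dose range of test agent alone. IC50 was read from the dose-response curves.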

Saccharomyces cerevisiae [5] = experiment: Potentiation of fluconazole-induced antifungal activity against Saccharomyces cerevisiae DSY 415 overexpressing Candida albicans MDR1 assessed as fractional inhibitory concentration at 22.5 uM; format: functional; how it was run: as §1
Saccharomyces cerevisiae [6] = experiment: Antifungal activity against Saccharomyces cerevisiae DSY 415 overexpressing Candida albicans MDR1 at 67.4 uM; format: functional, organism-based
Saccharomyces cerevisiae [7] = experiment: Potentiation of fluconazole-induced antifungal activity against null pump Saccharomyces cerevisiae DSY 390 assessed as fractional inhibitory concentration at 22.5 uM; format: functional
How it was run: (§4)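 Pump-null S. cerevisiae DSY 390 was run in parallel with strains overexpressing C. albicans CDR1 or MDR1 efflux pumps. Growth-inhibition dose-response curves were recorded for fluconazole alone and for fluconazole with a fixed modulator concentration (22.5 or 6.0 μM). The interaction was expressed as a fractional inhibitory concentration (FIC) index.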

Saccharomyces cerevisiae [8] = experiment: Antifungal activity against null pump Saccharomyces cerevisiae DSY 390 at 12.8 uM; format: functional, organism-based
Saccharomyces cerevisiae [9] = experiment: Antifungal activity against Saccharomyces cerevisiae DSY 415 overexpressing Candida albicans CDR1 at 12.8 uM; format: functional, organism-based
Saccharomyces cerevisiae [10] = experiment: Antifungal activity against null pump Saccharomyces cerevisiae DSY 390 at 67.4 uM; format: functional, organism-based
Candida albicans = experiment: Antifungal activity against Candida albicans; format: functional, organism-based
Saccharomyces cerevisiae [11] = experiment: Antifungal activity against Saccharomyces cerevisiae DSY 415 overexpressing Candida albicans MDR1 at 12.8 uM; format: functional, organism-based
KB = experiment: Cytotoxicity against human KB cells; format: functional, cell-based; how it was run: as §2
Vero = experiment: Cytotoxicity against african green monkey Vero cells up to 35 uM; format: cell-based; conditions: chlorocebus sabaeus
Saccharomyces cerevisiae [12] = experiment: Antifungal activity against Saccharomyces cerevisiae DSY 415 overexpressing Candida albicans CDR1; format: functional, organism-based; how it was run: as §3
Saccharomyces cerevisiae [13] = experiment: Antifungal activity against null pump Saccharomyces cerevisiae DSY 390; format: functional, organism-based; how it was run: as §3
Saccharomyces cerevisiae [14] = experiment: Antifungal activity against Saccharomyces cerevisiae DSY 415 overexpressing Candida albicans CDR1 at 67.4 uM; format: functional, organism-based
Pichia kudriavzevii = experiment: Antifungal activity against Candida krusei; format: functional, organism-based
SK-OV-3 = experiment: Cytotoxicity against human SKOV3 cells; format: functional, cell-based; how it was run: as §2
Cryptococcus neoformans = experiment: Antifungal activity against Cryptococcus neoformans; format: functional, organism-based
Aspergillus fumigatus = experiment: Antifungal activity against Aspergillus fumigatus; format: functional, organism-based
Nakaseomyces glabratus = experiment: Antifungal activity against Candida glabrata; format: functional, organism-based
Saccharomyces cerevisiae [15] = experiment: Potentiation of fluconazole-induced antifungal activity against Saccharomyces cerevisiae DSY 415 overexpressing Candida albicans CDR1 assessed as fractional inhibitory concentration at 22.5 uM; format: functional; how it was run: as §1
BT-549 = experiment: Cytotoxicity against human BT549 cells; format: functional, cell-based; how it was run: as §2
Saccharomyces cerevisiae [16] = experiment: Potentiation of fluconazole-induced antifungal activity against Saccharomyces cerevisiae DSY 415 overexpressing Candida albicans MDR1 assessed as fractional inhibitory concentration at 6.03 uM; format: functional; how it was run: as §1
Saccharomyces cerevisiae [17] = experiment: Potentiation of fluconazole-induced antifungal activity against Saccharomyces cerevisiae DSY 415 overexpressing Candida albicans CDR1 assessed as fractional inhibitory concentration at 6.03 uM; format: functional; how it was run: as §1
Saccharomyces cerevisiae [18] = experiment: Potentiation of fluconazole-induced antifungal activity against null pump Saccharomyces cerevisiae DSY 390 assessed as fractional inhibitory concentration at 6.03 uM; format: functional; how it was run: as §4

SMILES	Activity (SK-MEL)	IC50 (Saccharomyces cerevisiae [4]) [µM]	Activity (Candida albicans)	Activity (KB)	Activity (Vero)	IC50 (Saccharomyces cerevisiae [12]) [µM]	IC50 (Saccharomyces cerevisiae [13]) [µM]	Activity (Pichia kudriavzevii)	Activity (SK-OV-3)	Activity (Cryptococcus neoformans)	Activity (Aspergillus fumigatus)	Activity (Nakaseomyces glabratus)	Activity (BT-549)	also measured
CC(C)[C@@H]1OC(=O)[C@@H](Cc2ccccc2)N(C)C(=O)[C@H](C(C)C)OC(=O)[C@@H](Cc2ccccc2)N(C)C(=O)[C@H](C(C)C)OC(=O)[C@@H](Cc2ccccc2)N(C)C1=O [BEAUVERICIN]	–	–	–	–	–	–	–	–	–	–	–	–	–	FIC50 (Saccharomyces cerevisiae [1]): 0.05; FIC50 (Saccharomyces cerevisiae [2]): 2; FIC50 (Saccharomyces cerevisiae [3]): 2.67
CC(=O)OC[C@@]1(COS(=O)(=O)O)C(=O)CC[C@]23C[C@]24CC[C@]2(C)[C@@H]([C@H](C)CC(=O)CC(C)C)CC[C@@]2(C)[C@@H]4CC[C@@H]13 [CAPISTERONE A]	inactive	> 67	inactive	inactive	Not Active	> 67	> 67	inactive	inactive	inactive	inactive	inactive	inactive	FIC50 (Saccharomyces cerevisiae [5]): 0.08; Activity (Saccharomyces cerevisiae [6]): inactive; FIC50 (Saccharomyces cerevisiae [7]): 0.55; Activity (Saccharomyces cerevisiae [8]): inactive; Activity (Saccharomyces cerevisiae [9]): inactive; Activity (Saccharomyces cerevisiae [10]): inactive; Activity (Saccharomyces cerevisiae [11]): inactive; Activity (Saccharomyces cerevisiae [14]): inactive; FIC50 (Saccharomyces cerevisiae [15]): 0.33
CC(C)CC(=O)C[C@@H](C)[C@H]1CC[C@@]2(C)[C@@H]3CC[C@H]4[C@](CO)(COS(=O)(=O)O)C(=O)CC[C@@]45C[C@@]35CC[C@]12C [CAPISTERONE B]	inactive	7	inactive	inactive	Not Active	7	7	inactive	inactive	inactive	inactive	inactive	inactive	FIC50 (Saccharomyces cerevisiae [16]): 0.15; FIC50 (Saccharomyces cerevisiae [17]): 0.33; FIC50 (Saccharomyces cerevisiae [18]): 0.5
